≈ marks a conversion by molar mass, not a printed value.
Key:
Streptococcus pneumoniae = test: Antibacterial activity against Streptococcus pneumoniae ATCC 49619 after 18 to 24 hrs by broth microdilution method; assay type: functional
Procedure, shortened: (§1)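 Strains grown overnight at 35°C on tryptic soy agar; 0.5 McFarland saline suspension diluted in Mueller-Hinton broth, final inoculum 5 × 10⁵ CFU/mL. Twofold serial dilutions, final 0.06 to 32 mg/L, in MHB; incubated 35°C for 18–24h. MIC read visually as lowest concentration preventing growth.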

Staphylococcus aureus [1] = test: Antibacterial activity against methicillin-resistant Staphylococcus aureus 494 after 18 to 24 hrs by broth microdilution method; assay type: functional
Procedure, shortened: (§2)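 MIC by broth microdilution in Mueller-Hinton broth. Strains grown overnight at 35°C on tryptic soy agar, suspended in saline to 0.5 McFarland, diluted in MHB, final inoculum 5 × 10⁵ CFU/mL. Twofold serial dilutions, final 0.06 to 32 mg/L. Incubated 35°C for 18–24 h. MIC read visually as lowest concentration preventing growth.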

Klebsiella aerogenes = test: Antibacterial activity against Enterobacter aerogenes CEF 3978 after 18 to 24 hrs by broth microdilution method; assay type: functional; procedure, shortened: as §1
Escherichia coli = test: Antibacterial activity against Escherichia coli ATCC 25922 after 18 to 24 hrs by broth microdilution method; assay type: functional; procedure, shortened: as §1
Staphylococcus aureus [2] = test: Antibacterial activity against vancomycin-intermediate Staphylococcus aureus Mu50 after 18 to 24 hrs by broth microdilution method; assay type: functional; procedure, shortened: as §1
[3] = Therapeutic index, ratio of LD50 for mouse NIH/3T3 cells to MIC for vancomycin-resistant Staphylococcus aureus MI; assay type: cell-based; conditions: read-out: TI
Procedure, shortened: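 Index computed as LD50 from NIH-3T3 MTS viability (24 h exposure, 10–100 mg/L, nonlinear regression) divided by VRSA MIC from broth microdilution (5 × 10⁵ CFU/mL, 35°C, 18–24 h, visual read).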

Enterococcus faecium = test: Antibacterial activity against vancomycin-resistant Enterococcus faecium 7303 after 18 to 24 hrs by broth microdilution method; assay type: functional; procedure, shortened: as §2
Klebsiella pneumoniae = test: Antibacterial activity against Klebsiella pneumoniae CEF 3978 after 18 to 24 hrs by broth microdilution method; assay type: functional; procedure, shortened: as §1
[4] = Cytotoxicity against mouse NIH/3T3 cells after 24 hrs by MTS assay; assay type: cell-based, NIH3T3; conditions: read-out: LD50
Procedure, shortened: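 NIH-3T3 mouse embryo fibroblasts kept in DMEM with 10% FBS, about 10,000 cells per well, attached overnight. Treated 24 h with 10, 25, 50 or 100 mg/L compound (DMSO) in DMEM/FBS. MTS added in fresh DMEM for 1 h at 37 °C, absorbance at 490 nm. Four replicates, media negative and 5% DMSO positive controls. Viability relative to untreated cells; LD50 by nonlinear regression.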

[5] = Toxicity in sheep RBC assessed as hemolysis at 25 times MIC after 1 hr; assay type: cell-based, Ovis aries, Erythrocyte; conditions: sheep red blood cells, read-out: Activity
Procedure, shortened: (§3)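 Sheep RBCs separated from plasma and white cells by centrifugation, washed twice in TBS (10 mM Tris, 150 mM NaCl, pH 7.0), diluted to 1%. Treated with increasing concentrations of compound in DMSO, 37 °C for 1 h, in duplicate. Supernatant absorbance at 414 nm for hemoglobin release; DMSO set as 0%, 1% Triton X as 100% hemolysis.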

Staphylococcus aureus [6] = test: Antibacterial activity against vancomycin-resistant Staphylococcus aureus MI after 18 to 24 hrs by broth microdilution method; assay type: functional; procedure, shortened: as §2
Pseudomonas aeruginosa = test: Antibacterial activity against Pseudomonas aeruginosa ATCC 27853 after 18 to 24 hrs by broth microdilution method; assay type: functional; procedure, shortened: as §1
[7] = Toxicity in sheep RBC assessed as hemolysis at 50 times MIC after 1 hr; assay type: cell-based, Ovis aries, Erythrocyte; conditions: sheep red blood cells, read-out: Activity; procedure, shortened: as §3

SMILES	MIC (Streptococcus pneumoniae)	MIC (Staphylococcus aureus [1])	MIC (Klebsiella aerogenes)	MIC (Escherichia coli)	MIC (Staphylococcus aureus [2])	selectivity ratio [3]	MIC (Enterococcus faecium)	MIC (Klebsiella pneumoniae)	CC50 at 24 h [4]	hemolysis at 1 h, 25 times MIC [5]	MIC (Staphylococcus aureus [6])	MIC (Pseudomonas aeruginosa)	hemolysis at 1 h, 50 times MIC [7]
CC(C)C1Cc2sc3[nH]c(=O)n(C/C=C/c4ccc(O)cc4)c(=O)c3c2C(Cc2ccccc2)C1 (stereo unspecified)	32 µg/mL (≈ 65.8 µM)	16 µg/mL (≈ 32.9 µM)	32 µg/mL (≈ 65.8 µM)	32 µg/mL (≈ 65.8 µM)	16 µg/mL (≈ 32.9 µM)	5	8 µg/mL (≈ 16.4 µM)	32 µg/mL (≈ 65.8 µM)	42 µg/mL (≈ 86.3 µM)	7%	8 µg/mL (≈ 16.4 µM)	16 µg/mL (≈ 32.9 µM)	–
CCOC(=O)c1sc2[nH]c(=O)n(C/C=C/c3ccc(O)cc3)c(=O)c2c1CCc1ccccc1	8 µg/mL (≈ 16.8 µM)	2 µg/mL (≈ 4.2 µM)	16 µg/mL (≈ 33.6 µM)	> 32 µg/mL	2 µg/mL (≈ 4.2 µM)	26	4 µg/mL (≈ 8.39 µM)	32 µg/mL (≈ 67.1 µM)	52 µg/mL (≈ 109 µM)	–	2 µg/mL (≈ 4.2 µM)	32 µg/mL (≈ 67.1 µM)	2%
COc1ccc(/C=C/Cn2c(=O)[nH]c3sc4c(c3c2=O)C(Cc2ccccc2)CC(C(C)C)C4)cc1 (stereo unspecified)	32 µg/mL (≈ 63.9 µM)	> 32 µg/mL	32 µg/mL (≈ 63.9 µM)	> 32 µg/mL	> 32 µg/mL	4	> 32 µg/mL	> 32 µg/mL	120 µg/mL (≈ 240 µM)	–	> 32 µg/mL	> 32 µg/mL	–
CCOC(=O)c1sc2[nH]c(=O)n(C/C=C/c3ccc(OC)cc3)c(=O)c2c1CCc1ccccc1	> 32 µg/mL	> 32 µg/mL	8 µg/mL (≈ 16.3 µM)	> 32 µg/mL	> 32 µg/mL	3	> 32 µg/mL	> 32 µg/mL	98 µg/mL (≈ 200 µM)	–	> 32 µg/mL	> 32 µg/mL	–
CCOC(=O)c1c(NC(=O)NC/C=C/c2ccc(O[Si](C)(C)C(C)(C)C)cc2)sc2c1C(Cc1ccccc1)CC(C(C)C)C2 (stereo unspecified)	> 32 µg/mL	> 32 µg/mL	> 32 µg/mL	> 32 µg/mL	> 32 µg/mL	–	> 32 µg/mL	> 32 µg/mL	–	–	> 32 µg/mL	> 32 µg/mL	–
CCOC(=O)c1sc(NC(=O)NC/C=C/c2ccc(O[Si](C)(C)C(C)(C)C)cc2)c(C(=O)OCC)c1CCc1ccccc1	> 32 µg/mL	> 32 µg/mL	> 32 µg/mL	> 32 µg/mL	> 32 µg/mL	–	> 32 µg/mL	> 32 µg/mL	–	–	> 32 µg/mL	> 32 µg/mL	–
CCOC(=O)c1sc(NC(=O)NC/C=C/c2ccc(OC)cc2)c(C(=O)OCC)c1CCc1ccccc1	> 32 µg/mL	> 32 µg/mL	> 32 µg/mL	> 32 µg/mL	> 32 µg/mL	–	> 32 µg/mL	> 32 µg/mL	–	–	> 32 µg/mL	> 32 µg/mL	–
CN[C@H](CC(C)C)C(=O)N[C@H]1C(=O)N[C@@H](CC(N)=O)C(=O)N[C@H]2C(=O)N[C@H]3C(=O)N[C@H](C(=O)N[C@H](C(=O)O)c4cc(O)cc(O)c4-c4cc3ccc4O)[C@H](O)c3ccc(c(Cl)c3)Oc3cc2cc(c3O[C@@H]2O[C@H](CO)[C@@H](O)[C@H](O)[C@H]2O[C@H]2C[C@](C)(N)[C@H](O)[C@H](C)O2)Oc2ccc(cc2Cl)[C@H]1O [VANCOMYCIN]	0.5 µg/mL (≈ 0.345 µM)	–	–	–	–	–	> 32 µg/mL	–	–	–	–	> 32 µg/mL	–
